Compound activity as filed in PubChem.
The list is not random: actives were taken first. Their share in the collection is about 3%.
MEKK2 WT-MEK5 – raises or lowers MEK5 binding to wildtype human MEKK2 PB1 domain; Q9Y2U5; bead flow cytometry, Alexa488-MEK5 binding to MEKK2 WT; actives lie on both sides; binding response (% of control), % at 10 µM; 290,000 tested, 1.1% active; AID 1531; in the data active = binding response below about 67% or above about 130%; inconclusive = no clear call, values can overlap the other calls; inactive = in between
UBC13 polyUb – blocks human UBC13 polyubiquitin chain formation; AID 485273; TR-FRET; P61088; 330,000 tested, 0.47% active; inhibition, % at 20 µM; in the data active = inhibition above about 45%, passing the limit was not always enough; inconclusive = no clear call, values can overlap the other calls
Target sequence (P61088 whole entry, looked up): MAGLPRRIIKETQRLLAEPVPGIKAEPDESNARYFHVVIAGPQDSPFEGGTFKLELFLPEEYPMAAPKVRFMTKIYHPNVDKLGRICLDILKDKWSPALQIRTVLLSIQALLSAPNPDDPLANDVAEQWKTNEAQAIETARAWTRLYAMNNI
Apaf1 inhib – blocks human Apaf-1 apoptosome activity | O14727 | reconstituted apoptosome caspase-3 activity, DEVD-Rh110 fluorescence | inhibition, % at 20 µM | 330,000 tested, 0.71% active; active = inhibition of at least 40% at 20 µM;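 note: plate controls were DMSO wells for no effect and DEVD-CHO caspase inhibitor wells for full effect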
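detection = Rh110 fluorescence intensity | test system = biochemical Apaf-1 apoptosome reconstitution | also added = cytochrome c and DEVD-Rh110 substrate | schedule = 30 min plus 50 min, RT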
UCH37 DUB inh – inhibitors of human deubiquitinating enzyme UCH37 | Q9Y5K5 | AID 588478 | purified proteasome/UCH37, Ub-AMC cleavage fluorescence | inhibition, % (test concentration not listed) | 330,000 tested, 0.33% active;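 active = mean inhibition over replicate wells above about 20%, limit read from the data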;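 note: 0% = compound-free wells with enzyme and 100% = wells lacking proteasome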
Target sequence (Q9Y5K5 whole entry, looked up): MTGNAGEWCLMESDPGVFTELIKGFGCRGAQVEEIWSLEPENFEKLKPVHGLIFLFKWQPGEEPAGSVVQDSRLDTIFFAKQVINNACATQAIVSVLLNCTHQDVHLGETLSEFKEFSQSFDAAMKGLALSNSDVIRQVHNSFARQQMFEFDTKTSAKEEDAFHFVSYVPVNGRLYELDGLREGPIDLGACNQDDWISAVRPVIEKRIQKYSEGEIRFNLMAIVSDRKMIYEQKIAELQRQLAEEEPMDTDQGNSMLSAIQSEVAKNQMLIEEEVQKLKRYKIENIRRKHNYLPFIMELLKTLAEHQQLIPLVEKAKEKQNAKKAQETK
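Signal – fluorescence, ex 355 nm, em 460 nm · System – Proteasome-bound UCH37 · Input – 0.15 nM proteasome as dispensed · Timing – 30 min preincubation with enzyme, 25 min cleavage at room temperature · Read-out basis – percent inhibition of cleavage signal versus uninhibited and no-proteasome wells · Medium – Tris-HCl pH 7.4 with ATP-MgCl2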
MEKK2mut PB1 HTS – signal of MEK5 binding to mutant human MEKK2 PB1 domain | bead flow cytometry, Alexa488-MEK5 binding to MEKK2 mutant | 290,000 tested, 0.35% active | percent response, % at 10 µM | AID 1530; in the data active = percent response above about 24%, passing the limit was not always enough
MEKK3 PB1 HTS – modulators (inhibitors or enhancers) of MEK5 binding to human MEKK3 PB1 domain; Q99759; bead-based flow cytometry, Alexa488-MEK5 binding to MEKK3; actives lie on both sides; 0 = blocked by unlabeled MEK5, 100 = vehicle; binding response (% of control), % at 10 µM; 290,000 tested, 1.4% active; AID 1529;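 active = binding response more than 3 SD above or below the average of its plate-row segment, actives on both sides; inconclusive = wells at one plate position flagged as instrument error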;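 note: Alexa488 bead fluorescence after subtracting the streptavidin-only scavenger bead signal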
Apaf-1 inh conf – Apaf-1 inhibition, single-dose confirmed. shares compounds with Apaf1 inhib. reconstituted apoptosome, caspase-3 DEVD-Rh110 fluorescence. inhibition, % at 20 µM. 1,800 tested, 25% active. AID 504614;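 active = mean inhibition of at least 40% at 20 µM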;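 note: plate controls were DMSO wells for no effect and DEVD-CHO caspase inhibitor control wells for full effect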
Rh110 quench – counter-screen for Apaf-1 inhibitors: fluorescence interference; shares compounds with Apaf1 inhib; Rh110 fluorescence interference, quenched caspase reaction; activation (fluorescence interference), % at 20 µM; 1,800 tested, under 10 active;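 active = signal rise of 40% or more at 20 µM, treated as a fluorescence artifact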
Fluor interf inh – Apaf-1 inhibitor counter-screen fluorescence artifact; shares compounds with Apaf1 inhib; fluorescence interference counterscreen, Apaf-1 assay format; IC50, µM; 460 tested, under 10 active; AID 588538; call rule not given here
* hit, by the source's call.

Results for CC(C)C(=O)NC(c1cccs1)c1cc([N+](=O)[O-])c2cccnc2c1O (stereo not given) ?
MEKK2 WT-MEK5: 115.0; UBC13 polyUb: -68.5; Apaf1 inhib: 68.3*; UCH37 DUB inh: 12.8; MEKK2mut PB1 HTS: 15.0; MEKK3 PB1 HTS: 106.0; Apaf-1 inh conf: 34.6; Rh110 quench: 4.7

Results for COC(=O)c1nn(Cc2ccccc2)c(=O)c2ccccc12 ?
MEKK2 WT-MEK5: 108.0; UBC13 polyUb: 8.1; Apaf1 inhib: 6.1; UCH37 DUB inh: 5.5; MEKK2mut PB1 HTS: -1.0; MEKK3 PB1 HTS: 119.0

What do the screens show for `CCCC(=O)OCCNc1cc(SCc2ccco2)c2nonc2c1[N+](=O)[O-]`?
MEKK2 WT-MEK5: 106.0; UBC13 polyUb: -37.9; Apaf1 inhib: 57.1*; UCH37 DUB inh: 8.2; MEKK2mut PB1 HTS: 1.0; MEKK3 PB1 HTS: 127.0; Apaf-1 inh conf: -1.3; Rh110 quench: 0.3

What do the screens show for `CNC(=O)COC(=O)/C=C/c1cn(-c2ccccc2)nc1-c1ccc2c(c1)OCCO2`?
MEKK2 WT-MEK5: 105.0; UBC13 polyUb: 3.9; Apaf1 inhib: 1.1; UCH37 DUB inh: -0.7; MEKK2mut PB1 HTS: -3.0; MEKK3 PB1 HTS: 107.0

What do the screens show for `CC(=O)N(Cc1ccc(F)cc1)C1=C(NCCc2ccccc2)C(=O)c2ccccc2C1=O`?
MEKK2 WT-MEK5: 109.0; UBC13 polyUb: -67.4; Apaf1 inhib: 77.9*; UCH37 DUB inh: 19.6; MEKK2mut PB1 HTS: 6.0; MEKK3 PB1 HTS: 105.0; Apaf-1 inh conf: 75.7*; Rh110 quench: 2.6; Fluor interf inh: >100

Results for CCOc1cc(/C=C2/C(=O)N(c3ccccc3)N=C2C)ccc1OC(=O)c1ccco1 ?
MEKK2 WT-MEK5: 99.0; UBC13 polyUb: -68.6; Apaf1 inhib: 96.9*; UCH37 DUB inh: 5.5; MEKK2mut PB1 HTS: 1.0; MEKK3 PB1 HTS: 101.0; Apaf-1 inh conf: 21.0; Rh110 quench: 17.3

What do the screens show for `S=C(Nc1ccc(N2CCOCC2)cc1)Nc1ccc2nc(-c3ccco3)c(-c3ccco3)nc2c1`?
UBC13 polyUb: 31.8; Apaf1 inhib: 41.3*; UCH37 DUB inh: 5.3; Apaf-1 inh conf: 26.0; Rh110 quench: 8.8

Results for C(=Nn1cnnc1)c1ccc2ncccc2c1 ?
UCH37 DUB inh: 3.6

How did Brc1ccc(-c2cn3nc4c(nc3n2)CCCC4)cc1 do in these assays?
MEKK2 WT-MEK5: 97.0; UBC13 polyUb: 11.1; Apaf1 inhib: 41.2*; UCH37 DUB inh: -68.7; MEKK2mut PB1 HTS: 1.0; MEKK3 PB1 HTS: 100.0; Apaf-1 inh conf: 31.9; Rh110 quench: 7.0

Results for Cc1cccc(N2CCN(C(=O)c3cc4cc(F)ccc4[nH]3)CC2)c1C ?
MEKK2 WT-MEK5: 96.0; UBC13 polyUb: -6.7; Apaf1 inhib: 42.0*; UCH37 DUB inh: -1.1; MEKK2mut PB1 HTS: -6.0; MEKK3 PB1 HTS: 103.0; Apaf-1 inh conf: 27.2; Rh110 quench: 4.7

What do the screens show for `CCOC(=O)c1sc2nc(C(C)C)c3c(c2c1N)CC(C)(C)OC3`?
MEKK2 WT-MEK5: 104.0; UBC13 polyUb: 13.5; Apaf1 inhib: 12.4; UCH37 DUB inh: -100.8; MEKK2mut PB1 HTS: 6.0; MEKK3 PB1 HTS: 101.0

What do the screens show for `CCC(C)n1c(NC(=O)c2ccccc2)c(C#N)c2nc3ccccc3nc21` (stereo not given)?
MEKK2 WT-MEK5: 83.0; UBC13 polyUb: -40.9; Apaf1 inhib: 93.4*; UCH37 DUB inh: -4.0; MEKK2mut PB1 HTS: 2.0; MEKK3 PB1 HTS: 96.0; Apaf-1 inh conf: 32.6; Rh110 quench: 9.2

What do the screens show for `NS(=O)(=O)c1ccc(CCNC(c2ccccc2)c2ccccc2)cc1`?
MEKK2 WT-MEK5: 95.0; UBC13 polyUb: 2.2; Apaf1 inhib: -2.1; UCH37 DUB inh: 2.1; MEKK2mut PB1 HTS: -4.0; MEKK3 PB1 HTS: 99.0

Results for Cc1ccc(OCC(=O)Nc2c(C)ccc3nsnc23)cc1 ?
MEKK2 WT-MEK5: 102.0; UBC13 polyUb: 3.2; Apaf1 inhib: 4.0; UCH37 DUB inh: -16.7; MEKK2mut PB1 HTS: 1.0; MEKK3 PB1 HTS: 102.0

What do the screens show for `COc1cc(/C=N/N=C/c2cc(OC)c(O)c(OC)c2)cc(OC)c1O`?
MEKK2 WT-MEK5: 112.0; UBC13 polyUb: 0.2; Apaf1 inhib: -2.6; MEKK2mut PB1 HTS: 0.0; MEKK3 PB1 HTS: 109.0

How did CC(Oc1ccccc1)c1nnc(N)s1 (stereo not given) do in these assays?
MEKK2 WT-MEK5: 104.0; UBC13 polyUb: -9.2; Apaf1 inhib: 1.8; UCH37 DUB inh: 0.9; MEKK2mut PB1 HTS: 1.0; MEKK3 PB1 HTS: 101.0

How did Cc1cccc(OCC(O)Cn2c(=N)n(Cc3ccccc3)c3ccccc32)c1 (stereo not given) do in these assays?
MEKK2 WT-MEK5: 116.0; UBC13 polyUb: 36.2; Apaf1 inhib: 57.8*; UCH37 DUB inh: 2.6; MEKK2mut PB1 HTS: -2.0; MEKK3 PB1 HTS: 95.0; Apaf-1 inh conf: 11.4; Rh110 quench: 11.0

Results for COc1nc(OC)nc(N2CCCCCC2)n1 ?
MEKK2 WT-MEK5: 100.0; UBC13 polyUb: 1.1; Apaf1 inhib: -3.0; UCH37 DUB inh: 4.1; MEKK2mut PB1 HTS: 5.0; MEKK3 PB1 HTS: 98.0

What do the screens show for `Cc1ccc(-n2nc(C)c3c2OC(N)=C(C#N)C3c2ccoc2)cc1` (stereo not given)?
MEKK2 WT-MEK5: 95.0; UBC13 polyUb: -22.2; Apaf1 inhib: 81.0*; UCH37 DUB inh: 0.5; MEKK2mut PB1 HTS: -1.0; MEKK3 PB1 HTS: 101.0; Apaf-1 inh conf: 17.0; Rh110 quench: 2.7

How did CCC(CO)Oc1cc(NCc2cccc(C)c2)c2ncn(C(C)C)c2c1 (stereo not given) do in these assays?
UBC13 polyUb: -5.8; Apaf1 inhib: 54.2*; UCH37 DUB inh: 4.9; Apaf-1 inh conf: 28.2; Rh110 quench: 6.5

How did O=C(Nc1ccccc1)Nc1ccc(O)c2ccccc12 do in these assays?
UBC13 polyUb: -8.8; Apaf1 inhib: 44.0*; UCH37 DUB inh: -17.6; Apaf-1 inh conf: 28.3; Rh110 quench: 1.8

What do the screens show for `O=C(NNC(=O)c1cccc(C(F)(F)F)c1)c1ccc(-n2cnnn2)cc1`?
UBC13 polyUb: -3.7; Apaf1 inhib: 1.0; UCH37 DUB inh: 2.4

How did COCCN(Cc1cc2cc3c(cc2[nH]c1=O)OCO3)C(=O)c1cccs1 do in these assays?
MEKK2 WT-MEK5: 103.0; MEKK2mut PB1 HTS: 7.0; MEKK3 PB1 HTS: 99.0

What do the screens show for `CCCCCCSc1ccc(-c2nc3ccc(C)cn3c2NCc2ccccc2)cc1OC`?
UBC13 polyUb: 7.6; Apaf1 inhib: 41.5*; UCH37 DUB inh: inactive; Apaf-1 inh conf: 21.1; Rh110 quench: -0.8
